From PubChem
An excerpt weighted towards active compounds, which were near 2.1% of everything screened.
MIN6 prolif: induces beta-cell replication in MIN6 cells | MIN6 cells proliferation, ATPlite luminescence, 48 h; cells starved in 0.2% serum; 100% = growth in 10% serum | 330,000 compounds, 0.29% hits | proliferation, % at 10 µM | AID 2380;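 active = compounds whose signal lies at least 3.5 SD above the mean of all wells on their plate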
CRFBP-R2 agonist: agonists of human CRF-binding protein/CRF-R2 receptor complex; HEK293 CRF-R2/CRF-BP, calcium dye fluorescence (FLIPR); percent of saturating CRF peptide response; activation, % at 13.2 µM; 350,000 compounds, 0.46% hits;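 active = activation of at least 50%, plus an integration ratio under a set limit after plate pattern correction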
iPSC survival up: enhancers of human iPSC single-cell survival | hiPSC single-cell survival, ATPlite luminescence; 100% = ROCK inhibitor wells, 0% = DMSO | AID 602274 | 360,000 compounds, 0.044% hits | survival enhancement, % at 20 µM; in the data active = survival enhancement above about 18%;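 note: cells exposed to compounds for 16 hours before the ATP read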
H9c2 protect: protects H9c2 cardiomyocytes from peroxide injury; H2O2 injury protection, ATPLite, 2 h; protection from H2O2 cell death, % at 20 µM; 360,000 compounds, 0.63% hits;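 active = compounds giving at least 50% protection of heart cells from peroxide-induced death in the single-dose screen, raw or plate-pattern-corrected value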
CRFR2-BP antag: CRF-BP/CRF-R2 complex antagonism; HEK293 CRF-R2/CRF-BP, CRF-induced calcium fluorescence; inhibition, % at 11.8 µM; 350,000 compounds, 0.59% hits;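 active = inhibition of the ligand-induced calcium signal above about 50% at the single tested concentration, limit read from the data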
UCH37 DUB inh: inhibitors of human deubiquitinating enzyme UCH37; AID 588478; inhibition, % (concentration not given with the values); 330,000 compounds, 0.33% hits; purified proteasome/UCH37, Ub-AMC cleavage fluorescence;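 active = mean inhibition over replicate wells above about 20%, limit read from the data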
Target sequence (Q9Y5K5 whole entry, looked up): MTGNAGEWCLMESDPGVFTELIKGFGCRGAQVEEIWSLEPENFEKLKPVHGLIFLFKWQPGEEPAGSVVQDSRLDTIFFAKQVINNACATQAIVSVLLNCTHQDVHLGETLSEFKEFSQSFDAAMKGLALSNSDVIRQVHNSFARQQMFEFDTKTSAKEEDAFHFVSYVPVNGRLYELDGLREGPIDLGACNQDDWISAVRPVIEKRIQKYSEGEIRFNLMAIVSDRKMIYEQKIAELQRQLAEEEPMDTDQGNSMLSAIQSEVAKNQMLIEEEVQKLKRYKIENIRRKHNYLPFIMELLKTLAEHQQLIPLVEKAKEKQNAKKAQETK
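assay system = human UCH37 enzyme supplied as purified proteasome complex | amount = proteasome at 0.15 nM in the dispensed enzyme solution | schedule = 30 min compound-proteasome preincubation then 25 min substrate reaction, room temperature | measured by = fluorescence, ex 355 nm, em 460 nm | benchmarks = no-proteasome wells (full inhibition) and compound-free wells (no inhibition)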
Hits are given with their value; 0 = inactive; - = no result given; ! = not confirmed by another sample.

SMILES	MIN6 prolif	CRFBP-R2 agonist	iPSC survival up	H9c2 protect	CRFR2-BP antag	UCH37 DUB inh
Cc1ccc(OCCN2CCN(c3nc(NCc4ccco4)c4ccccc4n3)CC2)cc1	0	0	24	0	0	0
COc1ccc(C(=O)/C=C2\Sc3ccccc3N2C)cc1	0	0	0	0	0	0
CCN1/C(=C/c2ccc3cc(C)ccc3[n+]2CC)Sc2cc(C)c(C)cc21	0	184	0	0	0	0
COc1ccc(C=N/N=C2/NC(=O)C(CC(=O)O)S2)cc1OCc1ccccc1Cl (stereo unspecified)	-	-	-	-	-	0
CCn1c(COc2ccccc2C)nc2ccccc21	0	73	0	0	0	0
COc1ccc(NC(=O)C(C)Oc2ccc(C(C)=NO)cc2)cc1 (stereo unspecified)	-	-	-	-	-	0
CC1CCCC(C)N1C(=O)COC(=O)COc1ccc(C#N)cc1 (stereo unspecified)	0	0	0	0	72	0
O=C(CSc1ccc(-c2ccccc2)nn1)N1CCN(c2ccccc2)CC1	0	0	0	0	0	0
Oc1[nH]c2ccccc2c1N=Nc1ccccc1F	0	145	0	0	0	0
Oc1cc2ccccc2cc1-c1n[nH]c(=S)o1	0	0	0	0	61	0
COc1cccc(OC)c1C(=O)Nc1cc(C)nn1-c1nc2ccccc2[nH]1	0	0	0	77	0	0
CCc1ccc(C2=CC(c3cc(Br)ccc3F)n3ncnc3N2)cc1 (stereo unspecified)	0	54	0	0	0	0
COc1cc(-c2cc3nc(NCCOc4ccccc4)ccn3n2)cc(OC)c1OC	-	-	0	92	-	-
CCc1nc(SCC(=O)Nc2nc3c(s2)CCCC3)c2ccccc2n1	0	0	0	0	0	0
COc1ccccc1C=NNC(=O)c1ccccc1Cl	-	-	-	-	-	0
COc1cc(CCNc2ccc3nnc(-c4ccccc4)n3n2)cc(OC)c1OC	0	0	0	56	0	0
O=C(NN=Cc1ccc(Cl)s1)c1ccccc1[N+](=O)[O-]	-	-	-	-	-	0
CCN1CCN(c2ccc(S(=O)(=O)N3CCCCC3)cc2NC(=O)/C=C/c2ccc(F)cc2)CC1	0	0	0	0	0	0
CC=CCn1c(SCc2ccccc2)nc2c1c(=O)[nH]c(=O)n2C	-	-	0	0	-	-
Nc1ccc(C(=O)N/N=C\c2cc(N=Nc3cccc4ccccc34)ccc2O)cc1	0	0	0	0	59	-
CN(C)S(=O)(=O)N1CCC(Oc2cccc(C(=O)NC3CCCCC3)c2)CC1	0	0	0	0	0	0
Cc1ccc(-c2c[n+](CC(=O)Nc3nc(-c4ccc(F)cc4)cs3)c3n2CCC3)cc1	0	0	0	0	63	0
Clc1ccccc1-c1nn2c(-c3ccccn3)nnc2s1	0	0	0	0	0	0
COc1cc(C=Nn2nnnc2Nc2ccccc2)cc(OC)c1OC	-	-	-	-	-	0
COc1cc(-c2cc(C(=O)Nc3c(Cl)cc(Cl)cc3Cl)c3ccccc3n2)cc(OC)c1OC	0	0	0	0	0	0
SMILES	MIN6 prolif	CRFBP-R2 agonist	iPSC survival up	H9c2 protect	CRFR2-BP antag	UCH37 DUB inh
COc1ccc(C=NNC(=S)Nc2c(C)n(C)n(-c3ccccc3)c2=O)cc1OC	-	-	-	-	-	0
CC(=O)c1sc(NN=Cc2ccc(C)cc2)nc1C	-	-	-	-	-	0
COc1ccc(CN(C(=O)c2cccc(OC)c2)C2CCS(=O)(=O)C2)cc1 (stereo unspecified)	0	0	0	0	0	0
Cc1csc(N)n1	0	0	0	0	0	21
N#CNC(=Nc1cccc(F)c1)SCc1ccccc1	0	0	0	0	64	0
O=C(CSc1ccc(-c2ccncc2)nn1)N1CCN(c2ccccc2)CC1	0	0	0	0	63	0
C=CCc1cccc(/C=N/NC(=O)CNc2ccccc2OC)c1O	0	0	0	63	0	-
Cc1ccc(C(=O)OCc2nnc(-c3ccccc3)o2)s1	0	0	0	0	0	0
OC12CCCCC1C(c1ccc3c(c1)OCO3)N(Cc1ccc(F)cc1)CC2 (stereo unspecified)	0	0	0	0	0	29
O=C(CN1CCCc2ccccc21)NN=Cc1ccc(O)cc1O	-	-	-	-	-	0
CC(O)CNc1ccc(-c2n[nH]c(=O)c3ccccc23)cc1[N+](=O)[O-] (stereo unspecified)	0	0	0	0	0	0
Cn1c(=O)c2[nH]c(-c3ccccc3Cl)c(O)c2n(C)c1=O	0	54.5	0	0	0	0
CNC(=S)NN=C(C)c1ccc(C)c(C)c1	-	-	-	-	-	0
CC(=NNC(=S)NC1CCCCC1)c1cccc(C(F)(F)F)c1	-	-	-	-	-	0
Cc1nc(N2CCN(c3ccccn3)CC2)c2c(C)c(C(=O)Nc3ccccc3F)sc2n1	0	0	0	50	0	0
CC(C)C(Sc1nc(-c2ccccc2)cc(-c2ccccc2)c1C#N)C(=O)O (stereo unspecified)	0	0	0	0	68	0
O=C(COc1ccc(C=NNC(=O)c2ccccc2)cc1)Nc1ccc([N+](=O)[O-])cc1	-	-	-	-	-	0
CCN1CCN(Cc2c(O)ccc3c2O/C(=C\c2ccc(C)cc2)C3=O)CC1	0	54	0	0	0	0
COc1ccc(N2C(=O)c3cccc4c(N(C)CCO)ccc(c34)C2=O)cc1	0	77	0	0	0	0
Cn1c(N)c(-c2ccccc2)c2ccc([N+](=O)[O-])cc2c1=O	0	123	0	0	0	0
COc1ccc(C=C2C(=O)c3ccccc3C2=O)cc1O	0	0	0	0	66	0
O=Cc1cc(N=Nc2ccc(S(=O)(=O)O)cc2)ccc1O	0	0	0	0	0	21
O=C1/C(=C/c2ccc(N3CCCC3)cc2)NC(=S)N1C1CC1	0	176	0	0	0	0
Cc1nn(C)c(C(=O)N/N=C/c2cccc(Oc3ccccc3)c2)c1Br	0	58	0	0	0	-
CCCCCCn1c(SCCN2CCOCC2)nc2c1c(=O)[nH]c(=O)n2C	0	0	26.3	0	0	0
COc1ccc(-n2c(O)c(/C=N/NS(=O)(=O)c3ccc(C)cc3)c3ccccc3c2=O)cc1OC	0	101	0	0	0	0
COC(=O)Nc1nc2ccc(-c3n[nH]c(=O)c4ccccc34)cc2[nH]1	0	0	0	68	0	0
O=C(Nc1nnc(-c2ccccc2)o1)c1ccc(Cl)cc1	0	54	0	0	73	0
COc1ccc(/C=C2\CN(Cc3ccccc3)C/C(=C\c3ccc(OC)c(O)c3)C2=O)cc1O	0	0	0	61	0	-
